# Measured values reported in ChEMBL document CHEMBL1909512, “Indolin-2-one p38α inhibitors III: bioisosteric amide replacement” (Bioorg Med Chem Lett, 2011).
# Key:
# Blood = assay: Inhibition of LPS-induced TNFalpha release in human whole blood after 24 hrs by ELISA; assay type: functional, tissue-based
# Liver microsomes [1] = assay: Metabolic stability in rat liver microsomes in absence of NADPH; assay type: ADME, Microsome
# Liver microsomes [2] = assay: Metabolic stability in human liver microsomes in absence of NADPH; assay type: ADME, Microsome
# [3] = target: T1, Mitogen-activated protein kinase 14 (Homo sapiens, UniProt Q16539)
# [4] = Metabolic stability in rat liver microsomes assessed as compound turnover at 5 uM after 30 mins in presence of NADPH; assay type: ADME, Microsome; details: read-out: Drug metabolism
# Procedure, shortened: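 5 µM test compound incubated with rat or human hepatic microsomes (1 mg/mL) plus NADPH for 30 min at 37 °C; result given as % turnover.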
# [5] = Metabolic stability in human liver microsomes assessed as compound turnover at 5 uM after 30 mins in presence of NADPH; assay type: ADME, Microsome; details: read-out: Drug metabolism
# CHO [6] = assay: Cytotoxicity against CHO cells; assay type: cell-based; details: Cricetulus griseus
# Liver microsomes [7] = assay: Metabolic stability in human liver microsomes assessed as compound turnover at 5 uM after 30 mins in absence of NADPH; assay type: ADME, Microsome; details: 0.5 h
# Cytochrome P450 3A4 = Cytochrome P450 3A4 (Homo sapiens, UniProt P08684); assay: Inhibition of human CYP3A4; assay type: ADME
# [8] = target: T2, RAF proto-oncogene serine/threonine-protein kinase (Homo sapiens, UniProt P04049); details: 10 uM
# [9] = target: T3, 5-hydroxytryptamine receptor 1B (Homo sapiens, UniProt P28222); details: 10 uM
# [10] = Cmax in rat at 10 mg/kg, po; assay type: ADME, organism-based; design: dose 10 mg/kg, route oral; details: in vivo
# Cytochrome P450 2C9 = Cytochrome P450 2C9 (Homo sapiens, UniProt P11712); assay: Inhibition of human CYP2C9; assay type: ADME
# [11] = AUC (0 to infinity) in rat at 10 mg/kg, po; assay type: ADME, organism-based; design: time infinity, dose 10 mg/kg, route oral; details: plasma
# [12] = target: T4, High affinity nerve growth factor receptor (Homo sapiens, UniProt P04629); assay: Inhibition of human TrkA
# [13] = Apparent passive permeability from apical to basolateral side of the human Caco2 cells at 12.5 uM; assay type: ADME, cell-based; details: Caco-2
# Procedure, shortened: (§1)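 Passive permeability across Caco-2 monolayer measured with 12.5 µM test compound in both directions (apical-to-basal and basal-to-apical); Papp reported in 10^-6 cm/s.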
# [14] = Oral bioavailability in rat at 10 mg/kg; assay type: ADME, organism-based; details: in vivo
# [15] = Cmax in rat at 1 mg/kg, iv; assay type: ADME, organism-based; design: dose 1 mg/kg, route intravenous; details: in vivo
# [16] = Clearance in rat at 1 mg/kg, iv; assay type: ADME, organism-based; design: dose 1 mg/kg, route intravenous; details: in vivo
# Cytochrome P450 1A2 = target: T5, Cytochrome P450 1A2 (Homo sapiens, UniProt P05177); assay: Inhibition of human CYP1A2; assay type: ADME
# T5 sequence (P05177 whole entry): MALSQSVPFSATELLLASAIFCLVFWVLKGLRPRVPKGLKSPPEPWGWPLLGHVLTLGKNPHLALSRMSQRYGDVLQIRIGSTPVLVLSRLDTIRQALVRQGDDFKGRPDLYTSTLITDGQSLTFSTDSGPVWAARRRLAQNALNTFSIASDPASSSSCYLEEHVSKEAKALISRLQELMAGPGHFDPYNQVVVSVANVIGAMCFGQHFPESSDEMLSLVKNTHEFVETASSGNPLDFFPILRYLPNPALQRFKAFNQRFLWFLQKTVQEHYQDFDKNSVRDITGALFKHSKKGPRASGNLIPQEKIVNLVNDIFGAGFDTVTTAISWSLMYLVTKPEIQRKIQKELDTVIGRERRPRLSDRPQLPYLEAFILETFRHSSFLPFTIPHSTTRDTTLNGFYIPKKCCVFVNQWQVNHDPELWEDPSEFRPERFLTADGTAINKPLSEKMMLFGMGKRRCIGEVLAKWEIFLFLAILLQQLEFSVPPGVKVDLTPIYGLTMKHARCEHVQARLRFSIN
# Rattus norvegicus = assay: Antiinflammatory activity in rat assessed as inhibition of LPS-induced TNFalpha production plasma administered orally 1 hr prior to LPS challenge measured after 1.5 hrs by ELISA; assay type: functional
# Cytochrome P450 2D6 = Cytochrome P450 2D6 (Homo sapiens, UniProt P10635); assay: Inhibition of human CYP2D6; assay type: ADME
# Cytochrome P450 2C19 = Cytochrome P450 2C19 (Homo sapiens, UniProt P33261); assay: Inhibition of human CYP2C19; assay type: ADME
# [17] = Apparent passive permeability from basolateral to apical side of the human Caco2 cells at 12.5 uM; assay type: ADME, cell-based; details: Caco-2; procedure, shortened: as §1
# [18] = target: T3, 5-hydroxytryptamine receptor 1B; assay: Inhibition of 5-HT1B
# [19] = target: T2, RAF proto-oncogene serine/threonine-protein kinase; assay: Inhibition of cRaf
# [20] = AUC (0 to infinity) in rat at 1 mg/kg, iv; assay type: ADME, organism-based; design: time infinity, dose 1 mg/kg, route intravenous; details: plasma
# CHO [21] = assay: Cytotoxicity against CHO cells at 200 uM; assay type: cell-based, Cricetulus griseus; details: chinese hamster
# [22] = Half life in rat at 1 mg/kg, iv; assay type: ADME, organism-based; design: dose 1 mg/kg, route intravenous; details: in vivo
# hERG = hERG (Homo sapiens, UniProt Q12809); assay: Inhibition of human ERG expressed in HEK293 cells at 10 uM; assay type: cell-based; details: HEK293 cells that express hERG
# [23] = Mean residence time in rat at 1 mg/kg, iv; assay type: ADME, organism-based; design: dose 1 mg/kg, route intravenous; details: in vivo
# [24] = Volume of distribution at steady state in rat at 1 mg/kg, iv; assay type: ADME, organism-based; design: dose 1 mg/kg, route intravenous; details: in vivo, read-out: Vdss
# [25] = target: T4, High affinity nerve growth factor receptor; details: 10 uM
# Target sequence in this assay (P04629 33-796 limits assumed): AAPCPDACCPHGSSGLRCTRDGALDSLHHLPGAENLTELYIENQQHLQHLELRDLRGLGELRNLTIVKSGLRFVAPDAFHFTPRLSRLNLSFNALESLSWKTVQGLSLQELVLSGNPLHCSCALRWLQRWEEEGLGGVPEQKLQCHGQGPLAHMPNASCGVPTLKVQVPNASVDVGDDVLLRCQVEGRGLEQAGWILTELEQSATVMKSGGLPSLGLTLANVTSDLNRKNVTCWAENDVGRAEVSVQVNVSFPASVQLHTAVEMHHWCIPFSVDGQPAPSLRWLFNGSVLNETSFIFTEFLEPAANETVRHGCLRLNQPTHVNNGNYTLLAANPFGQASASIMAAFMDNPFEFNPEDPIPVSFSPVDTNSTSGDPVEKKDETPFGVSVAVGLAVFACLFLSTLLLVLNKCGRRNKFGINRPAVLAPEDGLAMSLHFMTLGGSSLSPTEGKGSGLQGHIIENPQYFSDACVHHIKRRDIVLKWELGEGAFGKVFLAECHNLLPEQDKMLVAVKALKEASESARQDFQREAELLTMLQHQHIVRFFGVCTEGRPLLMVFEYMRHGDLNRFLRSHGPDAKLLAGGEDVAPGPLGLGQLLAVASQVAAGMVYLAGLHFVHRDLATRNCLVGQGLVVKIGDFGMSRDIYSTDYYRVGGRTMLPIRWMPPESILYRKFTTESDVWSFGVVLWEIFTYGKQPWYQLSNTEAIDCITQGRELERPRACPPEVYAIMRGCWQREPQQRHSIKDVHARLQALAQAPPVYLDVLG
# CHO [26] = assay: Cytotoxicity against CHO cells at 100 uM; assay type: cell-based, Cricetulus griseus; details: chinese hamster
# [27] = target: T1, Mitogen-activated protein kinase 14; assay: Inhibition of human p38alpha using biotinylated ATF2 as substrate at 60 uM preincubated for 1 hr measured after 1 hr by FRET assay
# T1 sequence (Q16539 whole entry): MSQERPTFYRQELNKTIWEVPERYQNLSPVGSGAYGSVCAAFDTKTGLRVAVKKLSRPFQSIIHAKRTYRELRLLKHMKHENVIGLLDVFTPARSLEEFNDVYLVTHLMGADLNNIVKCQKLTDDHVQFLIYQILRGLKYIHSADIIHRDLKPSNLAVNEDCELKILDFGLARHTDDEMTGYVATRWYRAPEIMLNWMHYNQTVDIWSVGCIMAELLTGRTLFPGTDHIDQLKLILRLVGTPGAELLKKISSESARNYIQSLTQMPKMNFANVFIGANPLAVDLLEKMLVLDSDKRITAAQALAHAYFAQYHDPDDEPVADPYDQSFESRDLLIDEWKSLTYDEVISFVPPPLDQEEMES
# T2 sequence (P04049 whole entry): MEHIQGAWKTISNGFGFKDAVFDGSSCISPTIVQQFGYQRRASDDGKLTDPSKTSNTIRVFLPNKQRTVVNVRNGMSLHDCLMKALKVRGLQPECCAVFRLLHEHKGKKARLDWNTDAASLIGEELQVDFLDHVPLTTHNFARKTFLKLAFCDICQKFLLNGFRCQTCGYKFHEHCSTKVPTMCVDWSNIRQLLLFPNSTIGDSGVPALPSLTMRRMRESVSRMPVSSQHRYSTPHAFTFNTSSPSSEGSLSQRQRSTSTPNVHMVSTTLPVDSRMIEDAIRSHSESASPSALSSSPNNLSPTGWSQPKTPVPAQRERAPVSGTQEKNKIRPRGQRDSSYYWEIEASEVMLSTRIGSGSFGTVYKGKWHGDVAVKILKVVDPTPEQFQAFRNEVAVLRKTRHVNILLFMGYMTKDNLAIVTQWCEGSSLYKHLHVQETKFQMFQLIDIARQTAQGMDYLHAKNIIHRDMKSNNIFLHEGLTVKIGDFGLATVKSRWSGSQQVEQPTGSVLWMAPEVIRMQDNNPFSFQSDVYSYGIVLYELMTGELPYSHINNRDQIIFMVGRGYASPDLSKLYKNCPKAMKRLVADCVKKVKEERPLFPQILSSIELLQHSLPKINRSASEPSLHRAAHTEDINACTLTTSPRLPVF
# T3 sequence (P28222 whole entry): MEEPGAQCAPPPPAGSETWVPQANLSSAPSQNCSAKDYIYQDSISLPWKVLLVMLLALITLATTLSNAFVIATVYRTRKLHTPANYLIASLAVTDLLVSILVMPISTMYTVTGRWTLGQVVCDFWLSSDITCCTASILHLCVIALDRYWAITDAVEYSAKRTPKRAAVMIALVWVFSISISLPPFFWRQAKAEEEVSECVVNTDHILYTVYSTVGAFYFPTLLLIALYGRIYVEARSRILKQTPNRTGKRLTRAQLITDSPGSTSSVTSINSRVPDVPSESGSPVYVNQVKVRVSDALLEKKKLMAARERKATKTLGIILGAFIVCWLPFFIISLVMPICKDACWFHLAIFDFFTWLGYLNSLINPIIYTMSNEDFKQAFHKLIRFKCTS
# Chain of Cytochrome P450 2C9 (P11712 whole entry): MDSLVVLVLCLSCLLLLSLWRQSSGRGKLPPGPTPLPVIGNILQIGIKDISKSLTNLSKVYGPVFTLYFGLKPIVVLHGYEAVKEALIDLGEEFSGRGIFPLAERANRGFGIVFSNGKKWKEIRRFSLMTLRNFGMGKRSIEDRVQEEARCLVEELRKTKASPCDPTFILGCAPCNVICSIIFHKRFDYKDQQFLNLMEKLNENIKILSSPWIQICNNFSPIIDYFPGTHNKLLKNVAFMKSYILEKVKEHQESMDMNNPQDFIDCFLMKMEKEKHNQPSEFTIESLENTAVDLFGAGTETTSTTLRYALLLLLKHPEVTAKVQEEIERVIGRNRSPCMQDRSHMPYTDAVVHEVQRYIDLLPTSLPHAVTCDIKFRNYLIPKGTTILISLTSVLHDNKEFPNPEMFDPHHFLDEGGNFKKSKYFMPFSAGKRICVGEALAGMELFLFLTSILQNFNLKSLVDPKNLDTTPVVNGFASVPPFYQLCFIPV
# Chain of Cytochrome P450 2C19 (P33261 whole entry): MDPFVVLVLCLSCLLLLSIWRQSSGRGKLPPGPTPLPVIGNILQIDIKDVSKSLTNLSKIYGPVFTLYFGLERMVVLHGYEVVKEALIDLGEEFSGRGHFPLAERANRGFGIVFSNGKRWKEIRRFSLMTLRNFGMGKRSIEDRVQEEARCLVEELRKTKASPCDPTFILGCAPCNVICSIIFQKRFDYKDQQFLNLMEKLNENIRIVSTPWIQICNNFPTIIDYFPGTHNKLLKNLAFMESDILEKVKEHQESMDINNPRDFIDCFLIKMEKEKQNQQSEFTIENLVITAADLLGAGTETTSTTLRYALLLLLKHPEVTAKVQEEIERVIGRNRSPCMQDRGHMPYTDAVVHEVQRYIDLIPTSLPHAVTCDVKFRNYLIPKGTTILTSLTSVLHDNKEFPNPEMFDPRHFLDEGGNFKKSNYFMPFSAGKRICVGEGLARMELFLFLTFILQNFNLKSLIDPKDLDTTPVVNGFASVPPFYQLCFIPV
# Chain of Cytochrome P450 3A4 (P08684 whole entry): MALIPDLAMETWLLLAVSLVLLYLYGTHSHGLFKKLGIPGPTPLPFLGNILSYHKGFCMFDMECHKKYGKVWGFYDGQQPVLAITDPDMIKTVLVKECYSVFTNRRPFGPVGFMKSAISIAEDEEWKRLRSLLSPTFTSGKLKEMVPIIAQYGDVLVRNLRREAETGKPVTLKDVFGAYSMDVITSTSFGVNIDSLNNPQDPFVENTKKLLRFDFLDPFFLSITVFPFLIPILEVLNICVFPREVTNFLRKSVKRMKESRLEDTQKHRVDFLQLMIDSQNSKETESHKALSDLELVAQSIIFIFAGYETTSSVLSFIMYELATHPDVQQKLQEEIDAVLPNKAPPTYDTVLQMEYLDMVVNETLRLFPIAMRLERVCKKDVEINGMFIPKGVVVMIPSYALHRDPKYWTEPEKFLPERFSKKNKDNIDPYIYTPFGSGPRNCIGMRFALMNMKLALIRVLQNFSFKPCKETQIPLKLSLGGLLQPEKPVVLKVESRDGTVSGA
# Chain of hERG (Q12809 whole entry): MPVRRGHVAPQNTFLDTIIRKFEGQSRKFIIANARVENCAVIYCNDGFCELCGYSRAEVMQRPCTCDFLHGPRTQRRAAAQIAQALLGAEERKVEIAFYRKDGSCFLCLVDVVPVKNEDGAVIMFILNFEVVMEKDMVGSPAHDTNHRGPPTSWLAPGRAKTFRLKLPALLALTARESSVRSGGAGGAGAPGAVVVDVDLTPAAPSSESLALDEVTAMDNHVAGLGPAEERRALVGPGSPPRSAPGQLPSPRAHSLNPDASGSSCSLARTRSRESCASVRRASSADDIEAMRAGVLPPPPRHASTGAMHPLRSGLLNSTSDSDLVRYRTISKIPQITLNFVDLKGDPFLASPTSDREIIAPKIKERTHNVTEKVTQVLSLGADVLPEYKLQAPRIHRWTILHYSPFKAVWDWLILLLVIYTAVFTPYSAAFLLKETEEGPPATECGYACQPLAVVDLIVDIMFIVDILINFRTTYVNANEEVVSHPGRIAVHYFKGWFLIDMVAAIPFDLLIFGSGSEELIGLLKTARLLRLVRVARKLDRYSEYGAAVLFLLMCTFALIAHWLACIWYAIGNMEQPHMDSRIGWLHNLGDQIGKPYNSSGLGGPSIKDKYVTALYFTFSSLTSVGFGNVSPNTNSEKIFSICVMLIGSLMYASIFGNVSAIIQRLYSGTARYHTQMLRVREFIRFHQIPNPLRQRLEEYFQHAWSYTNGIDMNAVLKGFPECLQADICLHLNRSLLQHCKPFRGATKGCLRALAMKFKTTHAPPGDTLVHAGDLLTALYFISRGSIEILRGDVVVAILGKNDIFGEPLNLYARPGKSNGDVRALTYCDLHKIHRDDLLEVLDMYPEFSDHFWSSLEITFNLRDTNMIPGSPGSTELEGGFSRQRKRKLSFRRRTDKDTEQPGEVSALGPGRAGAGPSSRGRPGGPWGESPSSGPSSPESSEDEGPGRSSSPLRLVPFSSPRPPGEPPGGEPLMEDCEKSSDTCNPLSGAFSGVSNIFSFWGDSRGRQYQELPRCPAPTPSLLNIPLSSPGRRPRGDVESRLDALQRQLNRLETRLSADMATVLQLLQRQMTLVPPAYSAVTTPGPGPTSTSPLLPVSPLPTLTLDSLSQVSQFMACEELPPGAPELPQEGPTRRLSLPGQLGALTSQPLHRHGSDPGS
structure (smiles),measurement,setting,value
Cc1nnc(-c2ccc(C)c(-c3ccc4c(c3)NC(=O)C43CCC3)c2)[nH]1,IC50,Blood,624 nM
Cc1ncc(-c2ccc(C)c(-c3ccc4c(c3)NC(=O)C43CCOCC3)c2)[nH]1,Stability,Liver microsomes [1],Stable
same,Stability,Liver microsomes [2],Stable
same,IC50,[3],880 nM
Cc1ccc2c(NC3CC3)noc2c1-c1ccc2c(c1)NC(=O)C2(C)C,IC50,Blood,50 nM
Cc1ccc(-c2ncn[nH]2)cc1-c1ccc2c(c1)NC(=O)C21CCCC1,IC50,Blood,253 nM
Cc1nnc(-c2ccc(C)c(-c3ccc4c(c3)NC(=O)C43CCC(F)(F)CC3)c2)[nH]1,"metabolised at 0.5 h, 5 µM",[4],5%
same,"metabolised at 0.5 h, 5 µM",[5],< 5%
same,IC50,CHO [6],20000 nM
same,IC50,Blood,98 nM
same,Stability,Liver microsomes [7],Stable
Cc1ccc2c(NC3CC3)noc2c1-c1ccc2c(c1)NC(=O)C21CCCC1,IC50,Blood,2 nM
Cc1nc(-c2ccc(C)c(-c3ccc4c(c3)NC(=O)C43CCCC3)c2)no1,Stability,Liver microsomes [1],Stable
same,Stability,Liver microsomes [2],Stable
same,IC50,[3],583 nM
Cc1ccc(-c2nnc(C3CC3)[nH]2)cc1-c1ccc2c(c1)NC(=O)C21CCCC1,IC50,[3],135 nM
Cc1nnc(-c2ccc(C)c(-c3ccc4c(c3)NC(=O)C43CCOCC3)c2)[nH]1,"metabolised at 0.5 h, 5 µM",[4],23%
same,IC50,Cytochrome P450 3A4,> 25000 nM
same,inhibition,[8],> 50%
same,inhibition,[9],> 50%
same,"metabolised at 0.5 h, 5 µM",[5],< 5%
same,Cmax,[10],1100 ng/mL
same,Stability,Liver microsomes [1],Stable
same,IC50,Cytochrome P450 2C9,> 25000 nM
same,AUC(0-inf),[11],11700 ng·h/mL
same,IC50,[12],7700 nM
same,Papp A→B at 12.5 µM,[13],18 ×10⁻⁶ cm/s
same,Stability,Liver microsomes [2],Stable
same,bioavailability,[14],29%
same,Cmax,[15],1720 ng/mL
same,clearance,[16],4.2 mL/min/kg
same,IC50,Cytochrome P450 1A2,> 25000 nM
same,IC50,Blood,93 nM
same,inhibition,Rattus norvegicus,Dose-dependent effect
same,ED50,Rattus norvegicus; po,0.69 mg/kg
same,IC50,Cytochrome P450 2D6,> 25000 nM
same,Stability,Liver microsomes [7],Stable
same,IC50,Cytochrome P450 2C19,> 25000 nM
same,Papp B→A at 12.5 µM,[17],27 ×10⁻⁶ cm/s
same,IC50,[18],10000 nM
same,IC50,[19],1600 nM
same,AUC(0-inf),[20],4060 ng·h/mL
same,Activity,CHO [21],48%
same,half-life,[22],3.1 h
same,inhibition at 10 µM,hERG,49%
same,MRT,[23],4 h
same,Vd,[24],1 L/kg
same,inhibition,[25],> 50%
same,IC50,[3],7.6 nM
Cc1ccc2c(NC3CC3)noc2c1-c1ccc2c(c1)NC(=O)C21CCC(F)(F)CC1,"metabolised at 0.5 h, 5 µM",[4],25%
same,"metabolised at 0.5 h, 5 µM",[5],32%
same,Papp A→B at 12.5 µM,[13],10 ×10⁻⁶ cm/s
same,IC50,Blood,10.7 nM
same,Stability,Liver microsomes [7],Stable
same,Papp B→A at 12.5 µM,[17],4 ×10⁻⁶ cm/s
same,Activity,CHO [21],56%
Cc1nnc(-c2ccc(C)c(-c3ccc4c(c3)NC(=O)C4(C)C)c2)[nH]1,IC50,[3],87 nM
Cc1ccc2c(N)noc2c1-c1ccc2c(c1)NC(=O)C21CCC(F)(F)CC1,IC50,Blood,137 nM
same,IC50,[3],1.2 nM
Cc1cnc(-c2ccc(C)c(-c3ccc4c(c3)NC(=O)C43CCOCC3)c2)[nH]1,Stability,Liver microsomes [1],Stable
same,Stability,Liver microsomes [2],Stable
same,IC50,[3],173 nM
O=C1Nc2cc(-c3cccc4c(NC5CC5)noc34)c(Cl)cc2C12CCCC2,IC50,Blood,438 nM
Cc1ccc2c(N)noc2c1-c1ccc2c(c1)NC(=O)C21CCOCC1,"metabolised at 0.5 h, 5 µM",[4],9%
same,"metabolised at 0.5 h, 5 µM",[5],3%
same,Cmax,[10],141 ng/mL
same,AUC(0-inf),[11],961 ng·h/mL
same,Papp A→B at 12.5 µM,[13],28 ×10⁻⁶ cm/s
same,bioavailability,[14],8%
same,Cmax,[15],752 ng/mL
same,clearance,[16],13.8 mL/min/kg
same,IC50,Blood,145 nM
same,Stability,Liver microsomes [7],Stable
same,Papp B→A at 12.5 µM,[17],16 ×10⁻⁶ cm/s
same,AUC(0-inf),[20],1230 ng·h/mL
same,Activity,CHO [21],16%
same,half-life,[22],1.9 h
same,MRT,[23],2.5 h
same,Vd,[24],2 L/kg
same,IC50,[3],5 nM
Cc1ccc2c(N)noc2c1-c1ccc2c(c1)NC(=O)C2(C)C,IC50,Blood,731 nM
Cc1nnc(-c2ccc(C)c(-c3ccc4c(c3)NC(=O)C43CCCC3)c2)[nH]1,"metabolised at 0.5 h, 5 µM",[4],15%
same,"metabolised at 0.5 h, 5 µM",[5],13%
same,Stability,Liver microsomes [1],Stable
same,Stability,Liver microsomes [2],Stable
same,Activity,CHO [26],53%
same,IC50,Blood,127 nM
same,Stability,Liver microsomes [7],Stable
same,IC50,[3],7.4 nM
Cc1nnc(-c2ccc(C)c(-c3ccc4c(c3)NC(=O)C43CCN(S(C)(=O)=O)CC3)c2)[nH]1,"metabolised at 0.5 h, 5 µM",[4],< 5%
same,"metabolised at 0.5 h, 5 µM",[5],6%
same,Cmax,[10],632 ng/mL
same,IC50,CHO [6],100000 nM
same,AUC(0-inf),[11],1370 ng·h/mL
same,Papp A→B at 12.5 µM,[13],2 ×10⁻⁶ cm/s
same,bioavailability,[14],13%
same,Cmax,[15],1300 ng/mL
same,clearance,[16],17.2 mL/min/kg
same,IC50,Blood,50 nM
same,Stability,Liver microsomes [7],Stable
same,Papp B→A at 12.5 µM,[17],45 ×10⁻⁶ cm/s
same,AUC(0-inf),[20],1030 ng·h/mL
same,half-life,[22],3.8 h
same,MRT,[23],1.8 h
same,Vd,[24],1.75 L/kg
Cc1noc(-c2ccc(C)c(-c3ccc4c(c3)NC(=O)C43CCCC3)c2)n1,Stability,Liver microsomes [1],Stable
same,Stability,Liver microsomes [2],Stable
same,IC50,[3],741 nM
Cc1ccn2c(N)nnc2c1-c1ccc2c(c1)NC(=O)C21CCCC1,IC50,Blood,2110 nM
same,IC50,[3],34 nM
Cc1ccc2c(N)n[nH]c2c1-c1ccc2c(c1)NC(=O)C21CCOCC1,inhibition,[27],60%
Cc1ccc2c(NC3CC3)noc2c1-c1ccc2c(c1)NC(=O)C21CCOCC1,"metabolised at 0.5 h, 5 µM",[4],18%
same,"metabolised at 0.5 h, 5 µM",[5],26%
same,Cmax,[10],479 ng/mL
same,IC50,CHO [6],49000 nM
same,AUC(0-inf),[11],3370 ng·h/mL
same,Papp A→B at 12.5 µM,[13],26 ×10⁻⁶ cm/s
same,bioavailability,[14],6%
same,Cmax,[15],1480 ng/mL
same,clearance,[16],3.2 mL/min/kg
same,IC50,Blood,8.4 nM
same,Stability,Liver microsomes [7],Stable
same,Papp B→A at 12.5 µM,[17],16 ×10⁻⁶ cm/s
same,AUC(0-inf),[20],5270 ng·h/mL
same,half-life,[22],2.9 h
same,MRT,[23],4.6 h
same,Vd,[24],0.8 L/kg
same,IC50,[3],0.16 nM
O=C1Nc2cc(-c3cccc4c(NC5CC5)noc34)ccc2C12CCCC2,IC50,Blood,1260 nM
same,IC50,[3],38 nM
